Here are results for 11 compounds from ChEMBL document CHEMBL6083223, “Development of di-arylated 1,2,4-triazole-based derivatives as therapeutic agents against breast cancer: synthesis and biological evaluation” (RSC Med Chem, 2024).

SMILES strings stand for the structures. Activity calls are given as the source filed them. The rule behind the calls is not given here.

For data set [1], the system named is MDA-MB-231. Kind of data set: Antiproliferative activity against human MDA-MB-231 cells assessed as inhibition of cell growth at 10 uM incubated for 48 hrs by MTT assay. Type of data set: functional. The gist of the method: (§1)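 Single-concentration screen: cells (ATCC; 37 °C, 5% CO₂) seeded at 4 × 10⁴ per well, adhered overnight, then treated 48 h at 10 μM. Medium removed, MTT (2.5 mg mL⁻¹) added for 4 h, formazan dissolved in DMSO, absorbance read at 570 nm; percent inhibition versus untreated cells.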
For orientation: Tetrazolium assays rely on reduction of a dye to a coloured formazan, in cell work by metabolically active cells.

Data set [2] has as its system MCF7. Briefly: Antiproliferative activity against human MCF7 cells assessed as inhibition of cell growth at 10 uM incubated for 48 hrs by MTT assay. Type of data set: functional. The gist of the method:
as §1

Data set [3] deals with ZR-75-1. Kind of data set: Antiproliferative activity against human ZR-75-1 cells assessed as inhibition of cell growth at 10 uM incubated for 48 hrs by MTT assay. It is filed as functional. Summed up:
as §1

Data set [4] deals with MDA-MB-231. Kind of data set: Antiproliferative activity against human MDA-MB-231 cells assessed as inhibition of cell growth at 1 uM incubated for 48 hrs by MTT assay. Type of data set: functional. Summed up: (§2)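 Positive-control reference measured alongside the single-concentration screen: cells seeded at 4 × 10⁴ per well, adhered overnight, exposed 48 h to doxorubicin at 1 μM. MTT (2.5 mg mL⁻¹) added for 4 h, formazan dissolved in DMSO, absorbance at 570 nm; percent growth inhibition relative to untreated cells.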

Data set [5] has as its system ZR-75-1. Kind of data set: Antiproliferative activity against human ZR-75-1 cells assessed as inhibition of cell growth at 1 uM incubated for 48 hrs by MTT assay. Type of data set: functional. Summed up: as §2
Data set [6] has as its system MCF7. Briefly: Antiproliferative activity against human MCF7 cells assessed as inhibition of cell growth at 1 uM incubated for 48 hrs by MTT assay. Type of data set: functional. Summed up:
as §2

For data set [7], the system named is MDA-MB-231. Kind of data set: Antiproliferative activity against human MDA-MB-231 cells assessed as inhibition of cell growth incubated for 48 hrs by MTT assay. It is filed as functional, cell-based. Particulars: MDA-MB-231, 48 h.
In data set [8] the test system is ZR-75-1. Kind of data set: Antiproliferative activity against human ZR-75-1 cells assessed as inhibition of cell growth incubated for 48 hrs by MTT assay. Type of data set: functional, cell-based. The following applies: ZR-75-1, 48 h.
Data set [9] can be described thus: Intrinsic clearance in monkey liver microsomes measured per mg protein. It is filed as ADME, Macaca mulatta, Microsome. The following applies: rhesus monkey. The gist of the method:
(§3)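 Substrate depletion: microsomes (0.5 mg mL⁻¹ protein) in 100 mM PBS pH 7.4, 3.3 mM MgCl₂, 1.2 mM NADPH, preincubated 5 min at 37 °C; compound spiked at 5 μM, sampled at 0, 15 and 30 min. Quenched with cold acetonitrile containing diazepam internal standard, LC-MS/MS; triplicate. Log-linear plot of remaining substrate (0 min = 100%) gives parameters.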

A short description of data set [10]: Metabolic stability of the compound in monkey liver microsomes at 5 uM measured for 30 mins in absence of NADPH by substrate depletion method based LC-MS/MS analysis. It is filed as ADME, Macaca mulatta, Microsome. Particulars: rhesus monkey, 0.5 h. The gist of the method: (§4)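 NADPH-free control incubations: microsomes (0.5 mg mL⁻¹) in 100 mM PBS pH 7.4 with 3.3 mM MgCl₂, no NADPH, 37 °C; compound 5 μM, 0–30 min. Acetonitrile quench with diazepam internal standard, LC-MS/MS; percent remaining versus 0 min, triplicate.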
For orientation: Liver microsomes are vesicles of endoplasmic reticulum, rich in cytochrome P450 enzymes.

Data set [11] in a line: Intrinsic clearance in dog liver microsomes measured per mg protein. Particulars: read-out: CLH. It is filed as ADME, Canis lupus familiaris, Microsome. Summed up:
as §3

Data set [12] is described as follows: Half life in rat liver microsomes. It is filed as ADME, Microsome. Summed up: as §3
The nature of data set [13]: Metabolic stability of the compound in rat liver microsomes at 5 uM measured for 30 mins in absence of NADPH by substrate depletion method based LC-MS/MS analysis. It is filed as ADME, Microsome. Particulars: 0.5 h. Summed up: as §4
The nature of data set [14]: Half life in dog liver microsomes. It is filed as ADME, Canis lupus familiaris, Microsome. The gist of the method:
as §3

The subject of data set [15] is MCF7. Briefly: Induction of autophagy in human MCF7 cells assessed as increase in autophagosome production at 5 to 20 uM by acridine orange staining based fluorescence microscopic analysis. The following applies: dose 5-20 µM. Type of data set: functional, cell-based. The gist of the method:
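MCF-7 cells treated at 5, 10 and 20 μM, then stained with 200 nM acridine orange for 10 min at 37 °C and imaged by fluorescence microscopy.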

Data set [16] in a line: Metabolic stability of the compound in mouse liver microsomes at 5 uM measured for 30 mins in absence of NADPH by substrate depletion method based LC-MS/MS analysis. Type of data set: ADME, Microsome. The following applies: 0.5 h. Summed up: as §4
For data set [17], the system named is MCF7. Briefly: Antiproliferative activity against human MCF7 cells assessed as inhibition of cell growth incubated for 48 hrs by MTT assay. It is filed as functional, cell-based. The following applies: MCF7, 48 h. Summed up: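 MCF-7 exposed 48 h to 0.625, 1.25, 2.5, 5, 10, 20 and 40 μM. MTT (2.5 mg mL⁻¹) added for 4 h, medium removed, formazan solubilized in DMSO, absorbance at 570 nm; percent growth inhibition calculated and IC50 derived.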

Data set [18] concerns MCF7. Briefly: Induction of apoptosis in human MCF7 cells assessed as increase in cleaved PARP protein expression at 5 to 20 uM incubated for 48 hrs by western blot analysis. Type of data set: functional, cell-based. Particulars: dose 5-20 µM. Summed up: (§5)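 MCF-7 cells (1 × 10⁶ per 100 mm dish, RPMI 1640 with 10% FBS) treated 48 h at 5, 10, 15 and 20 μM, 37 °C. RIPA lysates, Bradford-quantified, 50 μg per lane on SDS-PAGE, PVDF transfer, 5% BSA/TBST block; probed for cleaved PARP (1:1000) and Bax (1:400), band densitometry.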
(In western blotting, separated proteins are transferred to a membrane and probed.)

Data set [19] in a line: Half life in human liver microsomes. It is filed as ADME, Microsome. The gist of the method: as §3
In data set [20] the test system is MCF7. Kind of data set: Induction of apoptosis in human MCF7 cells assessed as increase in Bax protein expression at 5 to 20 uM incubated for 48 hrs by western blot analysis. Type of data set: functional, cell-based. Particulars: dose 5-20 µM. The gist of the method: as §5
The subject of data set [21] is MCF7. Briefly: Increase in reactive oxygen species production in human MCF7 cells treated with higher concentrations by DCFH-DA staining based fluorescence microscopic analysis. It is filed as functional, cell-based.
The nature of data set [22]: Half life in mouse liver microsomes. Type of data set: ADME, Microsome. Summed up: as §3
Data set [23] in a line: Metabolic stability of the compound in dog liver microsomes at 5 uM measured for 30 mins in absence of NADPH by substrate depletion method based LC-MS/MS analysis. It is filed as ADME, Canis lupus familiaris, Microsome. The following applies: 0.5 h. Summed up:
as §4

Data set [24] can be described thus: Metabolic stability of the compound in human liver microsomes at 5 uM measured for 30 mins in absence of NADPH by substrate depletion method based LC-MS/MS analysis. The following applies: 0.5 h. Type of data set: ADME, Microsome. Summed up: as §4
A short description of data set [25]: Intrinsic clearance in rat liver microsomes measured per mg protein. It is filed as ADME, Microsome. Particulars: read-out: CLH. The gist of the method:
as §3

Data set [26] concerns MCF7. Kind of data set: Induction of apoptosis in human MCF7 cells assessed as disruption of mitochondrial […] membrane potential by measuring decrease in fluorescence intensity at 5 to 20 uM incubated for 30 mins by Rhodamine123 staining based fluorescence microscopic analysis. Type of data set: functional, cell-based. The following applies: dose 5-20 µM. Summed up: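 MCF-7 cells treated at 5, 10 and 20 μM; rhodamine 123 (1 μg) added 30 min before the end of treatment, cells rinsed with PBS and examined under a fluorescence microscope for loss of mitochondrial fluorescence.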

Data set [27] is described as follows: Cytotoxicity against human MCF-10A cells assessed as inhibition of cell growth incubated for 24 hrs by MTT assay. It is filed as toxicity, cell-based. The gist of the method: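 Non-tumorigenic MCF-10A breast epithelial cells in 96-well plates (5% CO₂) exposed 24 h to 10, 50 and 100 μM. MTT (2.5 mg mL⁻¹) for 4 h, formazan dissolved in DMSO, absorbance at 570 nm; percent growth inhibition calculated to estimate IC50.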

A short description of data set [28]: Half life in monkey liver microsomes. Type of data set: ADME, Macaca mulatta, Microsome. Particulars: rhesus monkey. The gist of the method:
as §3

Data set [29] is described as follows: Intrinsic clearance in mouse liver microsomes measured per mg protein. It is filed as ADME, Microsome. The gist of the method: as §3
The nature of data set [30]: Intrinsic clearance in human liver microsomes measured per mg protein. Type of data set: ADME, Microsome. Summed up:
as §3

Turning to `COc1cc(-n2cnc(-c3cccc(O)c3)n2)cc(OC)c1OC`, the inhibition (usually how much of the control response was suppressed) at 10 µM with MDA-MB-231 [1] was 10.4%; in the data set on MCF7 [2] it was 32.8%; in the data set with ZR-75-1 [3], 8.54%.

As for `COc1cccc2c1C(=O)c1c(O)c3c(c(O)c1C2=O)C[C@@](O)(C(=O)CO)C[C@@H]3O[C@H]1C[C@H](N)[C@H](O)[C@H](C)O1` [DOXORUBICIN], the inhibition at 1 µM in the data set with MDA-MB-231 [4] was 37.9%; in the data set with ZR-75-1 [5] it was 45.5%; with MCF7 [6], 45.5%. Also, the IC50 (as a rule, the concentration needed to halve the response being measured) is 1.7 µM in the data set on MDA-MB-231 [7] and 1.2 µM in the data set with ZR-75-1 [8].

In the case of `COc1ccc(-c2ncn(-c3ccccc3)n2)cc1`, the results for the inhibition at 10 µM in the data set with MDA-MB-231 [1], in the data set with MCF7 [2] and in the data set on ZR-75-1 [3] were 0%, 0.853% and 0%, respectively.

As to `COc1ccc(-c2ncn(-c3cc(OC)c(OC)c(OC)c3)n2)cn1`, the inhibition at 10 µM in the data set on MDA-MB-231 [1] came out at 5.25%; in the data set with MCF7 [2], 35.9%; with ZR-75-1 [3] it was 4.95%.

Consider `COc1cc(-n2cnc(-c3ccc(F)cc3)n2)cc(OC)c1OC`, for which the inhibition at 10 µM stood at 23.1% in the data set on MDA-MB-231 [1] and 20.2% with MCF7 [2].

`COc1ccc(-c2ncn(-c3cc(OC)c(OC)c(OC)c3)n2)cc1F`: the inhibition at 10 µM with MDA-MB-231 [1] turned out to be 32.1%; with MCF7 [2] it was 51.3%; with ZR-75-1 [3], 6.41%. Moreover, the microsomal CLint in [9] was 23 µL/min/mg; in data set [11], greater than 53 µL/min/mg; in data set [25], greater than 86.1 µL/min/mg; in [29], 41 µL/min/mg; in [30], 13 µL/min/mg. Moreover, the Stability entry in [10], in data set [13], in data set [16], in data set [23] and in [24] was “Stable” in each case. Also, the half-life (as a rule, the time in which the quantity being followed falls by half) in data set [12] was less than 30 min; in [14], less than 30 min; in [19] it was greater than 60 min; in data set [22] it was 34 min; in [28], 60 min. Moreover, the result in the data set on MCF7 [15], with MCF7 [18], in the data set with MCF7 [20], in the data set with MCF7 [21] and with MCF7 [26] was Active. Also, the IC50 with MCF7 [17] was 4.8 µM; in the data set with MDA-MB-231 [7], 17 µM; with ZR-75-1 [8], 34 µM. In addition, the IC50 at 24 h in data set [27] was greater than 100 µM.

Regarding `c1ccc2c(-c3ncn(-c4ccc5c(c4)OCO5)n3)cccc2c1`, the inhibition at 10 µM in the data set on MDA-MB-231 [1] came to 15.3%; in the data set with MCF7 [2], 5.71%.

Turning to `c1cc2c(cc1-c1ncn(-c3ccc4c(c3)OCO4)n1)OCO2`, the inhibition at 10 µM stood at 17.1% in the data set on MDA-MB-231 [1] and 8.99% in the data set on MCF7 [2].

Take `COc1cc(-n2cnc(-c3ccc4c(c3)OCO4)n2)cc(OC)c1OC`: the inhibition at 10 µM in the data set with MDA-MB-231 [1] is 17.9%; in the data set with MCF7 [2], 21.2%.

With `COc1ccc(-n2cnc(-c3ccc(F)c(F)c3)n2)cc1OC`, the inhibition at 10 µM was 7.98% in the data set with MDA-MB-231 [1] and 16.1% in the data set on MCF7 [2].

As to `COc1ccc(-n2cnc(-c3cccc(C(F)(F)F)c3)n2)cc1OC`, the inhibition at 10 µM in the data set with MDA-MB-231 [1] came to 12.8%; in the data set with MCF7 [2] it was 18.4%.
